Paper PMC8082945 (Journal of medicinal chemistry, 2020)
Values joined by “and” are separate entries in the source; they are usually repeats but may differ in a detail not shown here. Equal values may be shown once.

Legend:
[1] = Tissue distribution analysis in mice; format: in vivo; settings: mouse, colon, intravenous, 10 mg/kg
Outline: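 Tissue homogenised with bead beating in dissociation solvent at five-fold tissue weight. 30 μL homogenate mixed with 30 μL acetonitrile and 140 μL internal standard, vortexed, and centrifuged at 3500 g for 10 min. Supernatant analysed by LC-MS against calibration curves made in spiked blank homogenate.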

[2] = biological target: T1, GPX4 (Homo sapiens, UniProt P36969); assay: Cellular thermal shift assay; format: cell-based; settings: pancreatic cancer cells, 100 μM, 1 h
T1 sequence (P36969 1-197): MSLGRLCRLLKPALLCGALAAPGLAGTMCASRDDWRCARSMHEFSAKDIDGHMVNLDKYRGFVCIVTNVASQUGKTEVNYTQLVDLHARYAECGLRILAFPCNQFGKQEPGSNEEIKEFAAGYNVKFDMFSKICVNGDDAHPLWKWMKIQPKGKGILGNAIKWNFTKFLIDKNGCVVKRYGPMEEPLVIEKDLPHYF
Outline: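 MIA PaCa-2 or PANC-1 cells seeded at 3 × 10^6 per 10 cm dish, attached overnight, then exposed to 100 μM test compound or DMSO for 1 h. After heating, supernatants were resolved on 10% SDS gels and immunoblotted for GPX4. Bands were quantified to derive a GPX4 melting temperature.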

[3] = tested on: MIA PaCa-2 cells; assay: Cellular ROS measurement; format: cell-based; settings: for Cellular ROS: MIA PaCa-2 cells, 0-4 h, 30 min
Outline: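 MIA PaCa-2 cells (RPMI 1640, 10% FBS, 37 °C, 5% CO2) seeded at 1.8 × 10^4 cells/well and attached overnight. Cells loaded with 10 μM CM-H2DCFDA in HBSS for 40 min at 37 °C, then washed twice with DPBS. Test compound added in HBSS at set concentrations. Fluorescence read at Ex 483/Em 530 nm over time. TBHP served as positive control.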

[4] = tested on: mouse colon cancer cell line CT-26; assay: CT-26 subcutaneous tumor study in Balb/c mice; format: in vivo; settings: n=5, preliminary study
[5] = PK study in CD-1 mice; format: in vivo; settings: for Concentration at 7 h in mouse plasma, IP: IP 10 mg/kg, 10 mg/kg; for Concentration at 7 h in mouse plasma, IP / Concentration at 7 h in mouse plasma, PO: n=2, individual values; for Survival of mice after IV injection: IV 10 mg/kg; for Concentration at 7 h in mouse plasma, PO: PO 20 mg/kg, 20 mg/kg
Outline: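 CD-1 mice dosed IP (10 mg/kg), PO (20 mg/kg) or IV (10 mg/kg). Blood drawn at 0.5, 2, 4 and 7 h using heparinized calibrated pipettes and centrifuged at 15,000 rpm for 10 min. Plasma collected, frozen at −80 °C, and assayed by LC-MS/MS.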

[6] = tested on: MIA PaCa-2 cells; assay: Lipid ROS measurement; format: cell-based; settings: 24 h treatment, BODIPY C11
Outline: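 After compound exposure, MIA PaCa-2 cells received 10 μM C11-BODIPY for 30 min at 37 °C. They were washed twice with DPBS and read in HBSS on a plate reader at Ex/Em 581/591 nm (reduced dye) and 488/510 nm (oxidized dye). The Texas Red/FITC emission ratio was calculated; significance by unpaired Student's t-test.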

[7] = tested on: LRPPRC and PNPT1; assay: Immunoblot of LRPPRC and PNPT1 expression; format: cell-based; settings: MIA PaCa-2 cells, 3 × IC50, 4 h
Outline: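 Cells seeded at 3.5 × 10^5 per 6-well were treated for 1 h or 4 h (H2O2 comparator 150 μM). Lysis was in RIPA with protease/phosphatase inhibitors, then sonication and BCA. 25 μg protein was run on 10% SDS-PAGE and transferred to PVDF. Blocking: 5% milk. Primary antibodies 1:500–1:1000 overnight at 4 °C, Dylight 800 secondary 1:6000 for 1 h. Infrared imaging; band densities normalized to loading controls.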

[8] = tested on: STAT3; assay: Immunoblot of STAT3 phosphorylation and pH2AX; format: cell-based; settings: MIA PaCa-2 and PANC-1 cells, 4 h
Outline: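 Cells seeded at 3.5 × 10^5/well (6-well) and treated 4 h at indicated concentrations. Lysed in RIPA with protease and phosphatase inhibitors, sonicated and centrifuged. 25 μg protein run on 10% SDS-PAGE and transferred to PVDF. Blocked in 5% milk; primary antibodies (STAT3, pSTAT3, pH2AX, GAPDH; 1:500–1:1000) overnight at 4 °C; infrared secondary 1:6000, 1 h RT. Signals normalised to loading control.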

[9] = tested on: GSH/GSSG ratio; assay: GSH/GSSG-Glo assay; format: cell-based; settings: MIA PaCa-2 cells, 2 h and 4 h treatment
Outline: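 Luminescent GSH/GSSG-Glo kit. 15,000–20,000 cells/well attached overnight, then were treated. Medium was removed and cells were lysed in Total or Oxidized Glutathione Reagent (5 min shaking). Luciferin Generation Reagent was added for 30 min at room temperature, then Detection Reagent; luminescence was read after 15 min equilibration. Ratio from net RLU = (total glutathione − GSSG)/(GSSG/2).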

[10] = tested on: pancreatic cancer cells; assay: Colony formation assay, drug combinations; format: cell-based
Outline: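 Cells seeded in 96-well plates: 300/well for MIA PaCa-2, 600/well for PANC-1 and BxPC-3; attached overnight. Partner drug added 1 h before test compound, with continuous exposure. Incubation ran 7–9 days, until control wells were 80–90% confluent. Stained with 0.05% crystal violet for 30 min, washed, dried and imaged. Synergy scored with HSA and Bliss models.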

[11] = tested on: BxPC-3 pancreatic cancer cells; assay: MTT cytotoxicity assay in BxPC-3 cells; format: cell-based; settings: read-out: IC50 BxPC-3, 72 h, mean ± sd, three independent experiments
Outline: (§1)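 Cells kept in RPMI 1640 with 10% FBS, under 35 passages, mycoplasma-free. Seeded in 96-well plates and attached overnight. Exposed to test compound or DMSO for 72 h, then 0.3 mg/mL MTT for 3 h at 37 °C. Medium removed, formazan dissolved in DMSO with 15 min shaking, absorbance read at 570 nm. IC50 obtained by curve fitting; mean ± SD from at least three independent experiments.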

[12] = tested on: PANC-1 pancreatic cancer cells; assay: MTT cytotoxicity assay in PANC-1 cells; format: cell-based; settings: read-out: IC50 PANC-1, 72 h, mean ± sd, three independent experiments
Outline: as §1

[13] = tested on: MIA PaCa-2 pancreatic cancer cells; assay: MTT cytotoxicity assay in MIA PaCa-2 cells; format: cell-based; settings: read-out: IC50 MIA PaCa-2, 72 h, mean ± sd, three independent experiments
Outline: as §1

CC1=C(Nc2ccc(N3CCN(C)CC3)cc2)C(=O)c2cncnc2C1=O [QD394-Me, 7-Methyl-6-((4-(4-methylpiperazin-1-yl)phenyl)amino)quinazoline-5,8-dione]
concentration at 1 h [1]: ~300 ng/g | Effect on GPX4 protein stability (CETSA) [2]: destabilized GPX4 protein | Cellular ROS [3]: significantly increased cellular ROS | Tumor shrinkage, QD394-Me IV group ([4]; CT-26, IV 10 mg/kg): Three out of five mice displayed tumor shrinkage | Concentration at 7 h in mouse plasma, IP [5]: 6.7 ng/mL and 1.1 ng/mL | Survival of mice after IV injection ([5]; n=3): all three mice that received IV injections of QD394-Me survived | Concentration at 7 h in mouse plasma, PO [5]: 4.2 ng/mL | Lipid ROS (lipid peroxidation) [6]: increased lipid ROS significantly in a dose-dependent manner | Protein expression of LRPPRC and PNPT1 [7]: significantly decreased protein expression of LRPPRC and PNPT1

CC(=O)c1cc2c(o1)C(=O)c1ccccc1C2=O [Napabucasin, reference compound]
Protein expression of LRPPRC and PNPT1 [7]: decreased the protein expression of these two genes

CN1CCN(c2ccc(NC3=CC(=O)c4ncncc4C3=O)cc2)CC1 [QD394, 6-(4-(4-Methylpiperazin-1-yl)phenylamino)quinazoline-5,8-dione]
Effect on GPX4 protein stability (CETSA) [2]: destabilized GPX4 protein | Phosphorylation of H2AX (DNA damage biomarker) [8]: increased the phosphorylation of H2AX | Phosphorylation of STAT3 [8]: inhibited the phosphorylation of STAT3 | Cellular ROS [3]: time-dependent cellular ROS accumulation | Intracellular ROS level among analogs ([3]; after 1 h compound treatment): highest level of intracellular ROS | Tumor shrinkage, QD394 IP group ([4]; CT-26, IP 20 mg/kg): Three out of five mice displayed tumor shrinkage | Concentration at 7 h in mouse plasma, IP [5]: 5.0 ng/mL | Survival of mice after IV injection ([5]; n=3, 10 mg/kg): two out of three mice administered with QD394 via IV injection died and 2 out of 3 mice died | Concentration at 7 h in mouse plasma, PO [5]: 23.3 ng/mL and 25.8 ng/mL | GSH/GSSG ratio [9]: significantly decreased the GSH/GSSG ratio | Lipid ROS (lipid peroxidation) [6]: significantly increased lipid ROS in a dose-dependent manner | Combination with napabucasin ([10]; MIA PaCa-2 and PANC-1 cells): synergism | Combination with As2O3 ([10]; pancreatic cancer cells): sensitizes cells to As2O3 | Combination with olaparib ([10]; pancreatic cancer cells): synergistic effects | Protein expression of LRPPRC and PNPT1 [7]: significantly decreased their expression at 4 h

6-(9H-Fluoren-4-ylamino)quinazoline-5,8-dione [QD390]
IC50 [11]: 4.5 ± 0.6 µM | IC50 [12]: 4.7 ± 1.5 µM | IC50 [13]: 3.1 ± 1.5 µM
